These results are taken from ChEMBL document CHEMBL3352407, “Griseorhodins D-F, neuroactive intermediates and end products of post-PKS tailoring modification in Griseorhodin biosynthesis” (J Nat Prod, 2014).

Assay [1] concerns DRG neuron. The experiment in a line: Induction of depolarization of mouse DRG neurons at 10 ug/ml by Fura-2 dye-based fluorescence microscopy. Type of assay: functional. In short, it runs like this: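 Dorsal root ganglion cells were taken from mice, plated in medium with additives and loaded with Fura-2 AM. Intracellular Ca2+ was followed as the read-out while compound was applied at 10 μg/mL. This was followed by 25 mM KCl, with responses compared against control cells in the same well.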

The subject of assay [2] is DRG neuron. Description: Increase in Ca2+ uptake in mouse DRG neurons at 10 ug/ml by Fura-2 dye-based fluorescence microscopy in presence of KCl relative to control. Type of assay: functional. In short, it runs like this: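 Mouse DRG cells plated in medium with additives and loaded with the Ca2+ dye Fura-2 AM. Compound applied at 10 μg/mL, then 25 mM KCl added. Ca2+ influx compared with control cells in the same well.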

The source made the active and inactive calls. No cut-off for these calls is given here.

As to `CC(=O)Cc1cc2c(c(O)c1C(=O)O)-c1cc3c(c(O)c1CC2)C(=O)c1c(O)cc(O)cc1[C@H]3[C@H]1c2cc(O)cc(O)c2C(=O)c2c1cc1c(c2O)CCc2cc(CC(C)=O)c(C(=O)O)c(O)c2-1` (stereo in doubt; 1b), in assay [1], the outcome was inactive. In assay [2], the result was Active.

For `CC(=O)Cc1cc2c(c(O)c1C(=O)O)-c1cc3c(c(O)c1CC2)C(=O)c1c(O)cc(O)cc1[C@H]3[C@H]1c2cc(O)cc(O)c2C(=O)c2c1cc1c(c2O)CCc2cc(CC(C)=O)c(C(=O)O)c(O)c2-1` (stereo in doubt; 1a), the outcome in assay [1] was inactive. For the same compound, in assay [2], the result was Active.
